Published values collected from several papers.
Lines come from different studies, so protocols differ.
Target: Serine/threonine-protein kinase 10 (STK10, Homo sapiens, UniProt O94804)

CN(C)c1nccc(-c2cnc3ncccn23)n1
remaining binding (binding; 1 µM): 100%

COc1ncc2cc3ccccc3nc2c1C#N
remaining binding (cell-free assay, competition with immobilised ligand; 5 µM): 100%

CN(C)C(=O)Cn1cc(-c2nc([C@@](C)(c3ccc(-c4cnc(N)nc4)cc3)C3CC3)no2)cn1
remaining binding (cell-free assay, competition with immobilised ligand; 1 µM): 89%

COc1cnc(Nc2cccc(S(N)(=O)=O)c2)nc1N1CCN(c2ccccc2)CC1
remaining binding (binding, competition with immobilised ligand; 1 µM): 100%

CCCOc1ccc([C@H]2[C@H](C(=O)O)[C@@H](c3ccc4c(c3)OCO4)CN2CC(=O)Nc2c(CC)cccc2CC)cc1
remaining binding (cell-free assay, competition with immobilised ligand; 1 µM): 97%

CN(C)c1nccc(-c2cnn3ncccc23)n1
remaining binding (binding; 1 µM): 100%

Cn1cc(Cl)c2c(Oc3c(F)cc(Nc4cc(Cl)nc(N)n4)cc3F)ccnc21
remaining binding (cell-free assay, competition with immobilised ligand; 0.1 µM): 100%

c1cncc(-c2cccc(Nc3nccc(NC4CCCCC4)n3)c2)c1
remaining binding (binding, competition with immobilised ligand; 10 µM): 38%

CS(=O)(=O)c1cc(C2(NC(=O)c3cncc4c3cnn4-c3ccc(F)cc3)CC2)ccn1
remaining binding (cell-free assay, competition with immobilised ligand; 1 µM): 99%

Cc1cnc(Nc2ccc(C(=O)N3CCC(N4CCCC4)CC3)cc2)nc1-c1cc2ccccc2s1
remaining binding (binding, competition with immobilised ligand; 1 µM): 14%

CC1CCCN1c1nccc(-c2cnn3ncccc23)n1 (centres unmarked)
remaining binding (binding; 1 µM): 96%

CC1=C(C#N)[C@@H](c2ccc3[nH]nc(C)c3c2)C(C#N)=C(c2ccc(Cl)cc2)N1
remaining binding (cell-free assay, competition with immobilised ligand; 1 µM): 100%

Nc1ncc2c(n1)-c1c([nH]c3ccc(C#CC4CC4)cc13)CCCC2
remaining binding (binding, competition with immobilised ligand; 1 µM): 99%

O=C(c1ccc(Nc2nccc(-c3cc4ccccc4s3)n2)cc1)N1CCC(N2CCCC2)CC1
remaining binding (binding, competition with immobilised ligand; 1 µM): 58%

COc1ccnn2ncc(-c3ccnc(N(C)C)n3)c12
remaining binding (binding; 1 µM): 95%

O=C(c1ccc(Nc2ncc(Cl)c(-c3cc4ccccc4s3)n2)cc1)N1CCC(N2CCCC2)CC1
remaining binding (binding, competition with immobilised ligand; 1 µM): 43%

C[C@@H]1CCN(c2nccc(-c3cnn4ncccc34)n2)C1
remaining binding (binding; 1 µM): 98%

C[C@@H]1CN(c2cc(-c3nn(C)c4ccc(OC5(C)CC5)cc34)ncn2)C[C@H](C)O1
remaining binding (cell-free assay, competition with immobilised ligand; 1 µM): 91%

N[C@@H]1CCN(c2nccc(-c3cnn4ncccc34)n2)C1
remaining binding (binding; 1 µM): 100%

O=C(NCC1CCOCC1)c1n[nH]cc1NC(=O)c1c(F)cccc1F
remaining binding (binding, competition with immobilised ligand; 1 µM): 100%
